Screens (PubChem BioAssay)
PAFAH1B2 inh: PAFAH1B2 (human) inhibition | P68402 | AID 492953 | inhibition, % at 3.39 µM | recombinant PAFAH1B2, FP-rhodamine activity probe, fluorescence polarization | 340,000 compounds, 1.2% hits;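 active means inhibition above the mean of all tested compounds plus 3 SD, cut at about 24% in these data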;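 further: 0% = enzyme with DMSO and 100% = wells lacking PAFAH1B2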
PAFAH2 FP inh: PAFAH2 (human) inhibition; recombinant PAFAH2, FP-rhodamine activity probe, fluorescence polarization; AID 492956; Q99487; 340,000 compounds, 0.99% hits; inhibition, % at 3.39 µM;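 active means inhibition above the mean over all tested compounds plus 3 SD, cut at about 30% in these data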;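 further: inhibitors block probe labeling of enzyme so polarization drops; 0% = enzyme with DMSO and 100% = wells lacking PAFAH2 protein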
UCH37 inh: human UCH37 deubiquitinating enzyme inhibition | Q9Y5K5 | purified proteasome/UCH37, Ub-AMC cleavage fluorescence | inhibition, % (concentration not given with the values) | 330,000 compounds, 0.33% hits | AID 588478;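 active means mean inhibition over replicate wells above about 20%, limit read from the data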;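 further: 0% = compound-free wells with enzyme and 100% = wells lacking proteasome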
Target sequence (Q9Y5K5 whole entry, looked up): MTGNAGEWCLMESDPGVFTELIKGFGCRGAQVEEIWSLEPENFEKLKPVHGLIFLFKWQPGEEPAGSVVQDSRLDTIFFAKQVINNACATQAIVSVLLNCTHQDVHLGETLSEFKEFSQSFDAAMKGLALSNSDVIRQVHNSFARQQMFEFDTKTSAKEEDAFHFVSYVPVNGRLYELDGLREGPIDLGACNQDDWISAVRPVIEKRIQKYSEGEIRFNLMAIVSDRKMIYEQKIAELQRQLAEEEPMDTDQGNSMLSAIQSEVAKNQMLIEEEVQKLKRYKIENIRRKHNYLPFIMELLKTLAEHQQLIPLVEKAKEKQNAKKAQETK
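System: Proteasome-associated human UCH37 deubiquitinase; Input: 0.15 nM proteasome in added enzyme buffer; Also added: Ub-AMC substrate from 1 µM stock; Incubation: 30 min compound-proteasome preincubation then 25 min substrate reaction, room temperature; Detection: fluorescence, ex 355 nm, em 460 nm; Read-out: % inhibition of Ub-AMC cleavage fluorescence; Benchmarks: no-proteasome and no-compound wells.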
pPAFAH FP inh: pPAFAH (human) enzyme inhibition; Q13093; recombinant pPAFAH, FP-rhodamine probe fluorescence polarization; inhibition, % at 3.39 µM; 330,000 compounds, 1.5% hits; AID 463082;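 active means inhibition above the mean inhibition across the screen plus 3 SD, cut at about 25% in these data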;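 further: inhibitors block binding of the rhodamine activity-based probe so polarization drops; 0% = enzyme with DMSO and 100% = wells lacking pPAFAH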
PAFAH1B3 inh: inhibitors of human PAFAH1B3. recombinant PAFAH1B3, FP-rhodamine probe, fluorescence polarization. inhibition, % at 3.39 µM. 340,000 compounds, 0.28% hits;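 active means inhibition above the screen-wide average of all tested compounds plus 3 SD, cut at about 25% in these data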;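 further: 0% = enzyme with DMSO only and 100% = wells lacking PAFAH1B3 protein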
Target sequence (Q15102 whole entry, looked up): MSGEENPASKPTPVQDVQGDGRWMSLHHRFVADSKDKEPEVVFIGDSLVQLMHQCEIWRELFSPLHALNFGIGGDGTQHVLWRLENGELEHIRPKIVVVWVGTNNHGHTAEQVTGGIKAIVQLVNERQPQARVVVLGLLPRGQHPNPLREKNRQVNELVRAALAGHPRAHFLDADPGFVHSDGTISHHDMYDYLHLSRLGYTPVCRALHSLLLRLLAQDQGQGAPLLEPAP
NR3A LBD binder: modulators (binders) of human NR3A ligand-binding domain; NR3A LBD differential scanning fluorimetry, Tm shift; 0% = protein alone, 100% = glycine-bound protein; Tm shift relative to glycine control, % at 25 µM; 340,000 compounds, 2.5% hits;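 active means melting temperature shift of at least 10% of the positive control shift, at one fixed dose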
* hit, by the source's call; x = no result given. This is a sample that favours compounds with a hit; in the whole collection about 4.8% have one here.

SMILES	PAFAH1B2 inh	PAFAH2 FP inh	UCH37 inh	pPAFAH FP inh	PAFAH1B3 inh	NR3A LBD binder
COCc1c(C(=O)NN=C(C)c2cccs2)nnn1-c1nonc1N	x	x	-49	x	x	x
O=C(O)c1ccc(NS(=O)(=O)c2ccc(Cl)c(Cl)c2)cc1O	33*	2	0	5	2	-6
C=C1CCC[C@]2(C)C[C@H]3OC(=O)C(CNCCN(C)C)[C@H]3CC12 (some centres undefined)	11	12	6	1	3	-1
COC(=O)c1cc(C(=O)c2ccccc2)n2c(=O)c(=CN(C)C)sc12	x	x	-1	x	x	x
CCOc1ccc(/C=N/NC(=O)c2ccccc2NC(=O)c2ccc(OC)cc2)cc1	-8	-54	x	-6	-20	15*
COc1ccc(Br)cc1C=NNC(=O)CNC(=O)c1cccnc1	x	x	-4	x	x	x
CC(C)c1cc2c(c(O)c1O)[C@@]13CCCC(C)(C)C1CC2OC3=O (some centres undefined)	54*	61*	-1	30*	12	-6
O=C(COC(=O)CCC1CCCCC1)Nc1ccc(OC(F)F)cc1	3	11	4	26*	-5	1
CCc1ccc(-c2cc(C(=O)NN=Cc3c[nH]c4ccccc34)[nH]n2)cc1	x	x	-19	x	x	x
COC(=O)CCC(=O)OC1(C)C(=O)C=C2C=C(C3CC3)OC=C2C1=O (centres undefined)	x	x	x	26*	x	x
COc1ccccc1NC(=O)c1cc2ccc(O)cc2o/c1=N\O	12	5	x	14	8	36*
COc1nc(Nc2cccc(F)c2)nc(OC)n1	5	1	0	3	4	-1
O=C(Nc1ccc(F)cc1)c1oc2ccccc2c1NC(=O)C1CCCC1	4	-13	2	2	4	13*
CCSc1nc(=S)cc(C)[nH]1	2	-6	5	-2	-1	10*
O=C(NN=C/C=C\c1ccccc1[N+](=O)[O-])c1cccnc1	x	x	8	x	x	x
Fc1ccccc1SCc1nnc(-c2ccccc2Br)o1	15	2	32*	4	7	1
COc1ccccc1Nc1nc(-c2ccccc2O)nc2ccccc12	-2	-6	4	1	1	4
Cc1ccc([N+](=O)[O-])cc1S(=O)(=O)NCc1cccnc1	0	-8	0	-6	-5	4
COc1ccc(/C=N\NS(=O)(=O)c2ccc(Cl)cc2)cc1COc1ccccc1[N+](=O)[O-]	5	-2	x	8	3	24*
CCCCn1c(N)c(N(CC(C)C)C(=O)c2ccc(S(=O)(=O)N3CCC(C)CC3)cc2)c(=O)[nH]c1=O	1	-1	-5	32*	2	3
N/C(=N\OC(=O)CCC1CCCCC1)c1cccc([N+](=O)[O-])c1	40*	16	x	10	4	-7
COc1ccc(C(=O)NNC2CC(=O)N(Cc3ccc(Cl)cc3)C2=O)cc1OC (centres undefined)	4	5	2	33*	5	0
O=C(NN=Cc1cccc([N+](=O)[O-])c1O)C1COc2ccccc2O1 (centres undefined)	x	x	16	x	x	x
O=C(Nc1nccs1)c1cc(-c2ccccc2)nn1-c1ccccc1	-2	-2	-5	2	3	12*
O=c1c2cc(NC(=S)NC3CCCCC3)ccc2nc2n1CCCCC2	28*	6	-1	-3	2	-5
SMILES	PAFAH1B2 inh	PAFAH2 FP inh	UCH37 inh	pPAFAH FP inh	PAFAH1B3 inh	NR3A LBD binder
Cc1ccc(NC(=S)NNc2ccc([N+](=O)[O-])cc2S(=O)(=O)Nc2ccccc2C(=O)O)cc1C	25*	38*	10	29*	18	26*
Oc1ccccc1C=NNc1ccnc(SCc2ccccc2)n1	x	x	11	x	x	x
Cc1cc2nc(-c3ccc(SCC(=O)N4CCc5ccccc54)nc3)[nH]c2cc1C	2	-7	-63	2	-5	25*
COc1c(Cl)cc(Cl)cc1/C=N/NC(=O)c1nnn(-c2nonc2N)c1CN1CCC(C)CC1	1	13	x	6	4	12*
CC(C)(C)C(=O)C=c1[nH]c(=O)c(=Cc2ccc(F)cc2)s1	x	x	0	x	x	x
O=C(CCNc1n[nH]c(=O)[nH]c1=O)NN=Cc1ccccc1Br	x	x	3	x	x	x
COCCN(CC1CCCN(C2Cc3ccccc3C2)C1)C(=O)c1ccc(C(C)=O)cc1 (centres undefined)	-2	21	5	0	-1	0
O=C(NN=Cc1ccc(Br)cc1)c1ccc(F)cc1	x	x	2	x	x	x
NS(=O)(=O)c1ccc(NN=Cc2ccc(C(=O)O)cc2)c([N+](=O)[O-])c1	x	x	14	x	x	x
CC(C)(c1ccc(O)c([N+](=O)[O-])c1)c1ccc(O)c([N+](=O)[O-])c1	26*	1	7	x	1	-9
CCN(CC)S(=O)(=O)c1ccc(OC)c(NC(=O)COc2ccc3c(C)cc(=O)oc3c2)c1	-6	-8	-28	8	-5	11*
Cc1nc2cc(C(=O)OCC(=O)NC3CCS(=O)(=O)C3)ccc2n1-c1ccccc1 (centres undefined)	4	-5	5	9	2	0
COc1ccc(CCN2C(=O)c3[nH]nc(-c4ccccc4O)c3C2c2cccc(Cl)c2)cc1 (centres undefined)	-1	-2	2	-2	8	15*
CC1(C)CC(NS(=O)(=O)c2ccc(F)cc2)CC(C)(C)N1	-2	6	x	4	10	-2
CCCN(CCC)Cc1c(C(=O)N/N=C/C(C)=C\c2ccccc2)nnn1-c1nonc1N	4	1	x	-3	-2	1
CC(/C=C/c1ccc2c(c1)OCO2)=NNC(=O)c1ccncc1	x	x	17	x	x	x
COc1cccc(C(=O)CN2CCN(S(=O)(=O)c3ccc(Br)cc3)CC2)c1	29*	-2	3	5	-1	1
OCc1cn(-c2ccccc2)nc1-c1ccc(-c2nn(-c3ccccc3)cc2CO)cc1	-1	-16	-3	5	-11	24*
CC(=O)Nc1ccc(S(=O)(=O)NC2=C(N3CCN(Cc4ccccc4)CC3)C(=O)c3ccccc3C2=O)cc1	6	14	4	15	4	-5
C=CCN=C1S/C(=C\N(C)C)C(=O)N1S(=O)(=O)c1ccc(C)cc1	6	2	12	-1	4	12*
COc1ccc(C(=O)N/N=C/c2c[nH]c3ccccc23)cc1	7	9	x	-1	7	37*
O=C1C2=C(c3ccccc31)[N+](=O)[C@@H]1CCCC[C@@H]1N2[O-]	-1	16	26*	0	14	0
O=C(CCN1C(=O)/C(=C/c2cccs2)SC1=S)Nc1ccc(O)cc1	5	-18	7	4	-8	22*
CCOc1ccccc1Nc1ccc(C(=O)O)cc1N	1	-2	3	7	3	-1
Cc1ccc(C)c(S(=O)(=O)N2CCC3(CC2)OCCN3S(=O)(=O)c2cccs2)c1	4	0	4	2	3	0
O=C(NN=Cc1cccc(Cl)c1)c1c(O)c2c([nH]c1=O)CCCC2	x	x	-4	x	x	x
CCc1ccccc1S(=O)(=O)Cc1ccc(C(=O)NCc2ccc3c(c2)OCO3)o1	11	5	5	2	5	-1
O=S1(=O)N=C(N(CCO)N=Cc2ccccc2F)c2ccccc21	x	x	6	x	x	x
CC(=O)Oc1cc(C(=O)OCC(=O)NC23CC4CC(CC(C4)C2)C3)cc(OC(C)=O)c1OC(C)=O	65*	88*	3	x	3	1
